From PubChem BioAssay
A selection: hits, their analogues and other compounds. The true share with any hit is near 4.1%.
MrgX1 agonist – agonists of human MrgX1 receptor, primary screen, HEK293 cells, Fluo-4 calcium flux; AID 588627, 2011; Fluo-4 calcium fluorescence, agonist mode; active compounds read high; B-score at 10 µM; 310,000 tested, 0.44% active;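 active means calcium response B-score plate-corrected fluorescence ratio at least 3 library SD, with starting fluorescence B-score inside 5 SD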
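Material: HEK293 cells stably expressing human MrgX1 receptor | Quantity: 15,000 cells per well | Times: Cells plated overnight, dye loaded 0.5 h 37 °C, 0.5 h room temperature | Measured by: Kinetic Fluo-4 NW fluorescence of intracellular calcium | Control set: Positive and negative controls per plate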
RGS4 act – RGS4 potentiators or activators, primary screen, cell-based, HEK293 M3R inducible RGS4, calcium flux; AID 463111, 2010; B-score at 10 µM; 310,000 tested, 0.92% active; carbachol calcium flux Fluo4; active compounds read low;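 active means B-score of the integrated calcium signal more than 4 SD below the library mean, with starting fluorescence not abnormally high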;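 further: negative B-score means reduced calcium response which marks RGS4 activation or potentiation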
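test system = HEK293 cells with stable M3R and inducible RGS4 | schedule = recording 10 s baseline at 1 Hz, 100 s post-agonist | technique = Fluo4-AM (2 µM) calcium-flux fluorescence, kinetic read | measure = Agonist-evoked peak-minus-minimum fluorescence over baseline, integrated ratio, B score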
RGS4 block – RGS4 inhibitors, primary screen, cell-based, HEK293 M3R inducible RGS4, calcium flux; B-score at 10 µM; 310,000 tested, 0.45% active; Fluo-4 calcium flux; active compounds read high; triggered by carbachol at its EC20;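 active means B-score, a plate-corrected calcium signal, over three deviations above library mean, with baseline fluorescence within five deviations of library mean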;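 further: RGS4 expression induced by doxycycline in cells with stable M3 receptor; B-score is computed from the integrated fluorescence ratio over baseline after carbachol; higher B-score means a larger calcium signal and so more RGS4 inhibition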
Target sequence (P49798 whole entry, looked up): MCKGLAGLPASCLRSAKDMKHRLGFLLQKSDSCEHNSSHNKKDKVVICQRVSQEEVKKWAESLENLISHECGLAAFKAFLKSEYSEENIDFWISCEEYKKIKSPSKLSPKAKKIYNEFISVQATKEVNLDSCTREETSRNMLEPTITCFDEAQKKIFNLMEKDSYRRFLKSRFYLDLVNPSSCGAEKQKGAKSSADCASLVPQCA
Kir21 inh – inhibitors of mouse Kir2.1 inward-rectifier potassium channel. AID 1672, 2009. HEK293-Kir2.1, FluxOR thallium flux fluorescence; active compounds read low. B-score at 10 µM. 310,000 tested, 0.85% active;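 active means fluorescence ratio B-score at or below minus 3 SD of library scores, with starting-brightness B-score within 2 SD, cut at about -4.2 in these data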;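 further: channel flux triggered by added potassium and thallium sulfate stimulus; B-score of peak minus minimum fluorescence over baseline after thallium stimulus; more negative B-score means stronger Kir2.1 block with less thallium influx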
MrgX1 antag – antagonists of human MrgX1 receptor, primary screen, HEK293 cells, Fluo-4 calcium flux; BAM8-22 antagonism; active compounds read low; B-score at 10 µM; 310,000 tested, 1.3% active; AID 588676, 2011;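 active means calcium-response B-score plate-corrected more than 3 library SD below zero, starting fluorescence within 5 deviations, no agonist response on first addition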;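 further: peak minus trough fluorescence over baseline after final BAM8-22 challenge near maximal dose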
MrgX1 PAM – positive allosteric modulators of MrgX1, primary screen, HEK293 cells, Fluo-4 calcium flux. Mas-related G-protein coupled receptor member X1 (Homo sapiens), Q96LB2. FDSS; active compounds read high. B-score at 10 µM. 310,000 tested, 0.63% active;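 active means plate-corrected calcium response at least 3 library SD above typical, normal starting fluorescence, not activating the receptor alone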;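 further: compound read alongside a low EC10 to EC30 dose of BAM8-22 agonist; peak minus trough fluorescence over baseline measured at the second addition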
Each line names hits and unclear results; the compound was inactive in the other large screens.

COc1ccc(N(C)C(=O)c2ccc3c(Cl)c4c(nc3c2)CCCC4)c(OC)c1	RGS4 act -7.1
CCN(CC)c1ccc(/C=C2\C(=O)N(c3nnc(C)c(=O)[nH]3)N=C2C)cc1	MrgX1 agonist 41.6
COc1cc(-c2nc3ccccn3c2NCc2ccccc2)ccc1SC1CCCCC1	none
CCN(CC)CCCNC(=O)Cn1nc(-c2ccccc2)ccc1=O	none
O=C(N/N=C/c1ccccc1O)C(=O)N1CCCCCC1	none
C/C(=N\NC(=O)c1ccc(Cn2cc(Br)cn2)o1)c1cccc(NC(=O)C(C)C)c1	none
C=CCN1C(=O)[C@@H]2Cc3c([nH]c4ccccc34)C(c3cc(OC)c(OC)c(OC)c3)N2C1=S (some centres undefined)	none
Clc1ccc(C(c2ccccc2Cl)C(Cl)Cl)cc1 (centres undefined)	none (no result: RGS4 act, RGS4 block, Kir21 inh)
Cc1cc2nc(/C(C#N)=C\c3ccc(-c4ccccc4C(=O)O)o3)[nH]c2cc1C	none
COC(=O)C1=C(C)N(C)C(=S)N(C)C1c1cccc(Br)c1 (centres undefined)	Kir21 inh -5
Cc1cc(C)n(-c2c(C)[nH]c3ccccc23)n1	Kir21 inh -4.2
COc1ccc(CNC(=O)CN(C(=O)c2snc(C(N)=O)c2N)c2ccccc2F)cc1	MrgX1 PAM 6.5
Nc1c(C(=O)NCc2cccnc2)sc(=S)n1-c1ccccc1	none
OC(c1cc(C(F)(F)F)nc2c(C(F)(F)F)cccc12)C1CCCCN1 (centres undefined)	none (no result: RGS4 act, RGS4 block, Kir21 inh)
Nc1cccc(-c2csc(-n3ncc(C(=O)O)c3C(F)(F)F)n2)c1	none
COc1ccc(-n2nnc3c(=O)n(Cc4ccccc4C)cnc32)cc1	none
COc1ccc(CN2CCCC(C(=O)c3cccc(C(F)(F)F)c3)C2)cc1O (centres undefined)	RGS4 act -7.6, Kir21 inh -12
COc1cc(OC)c(CN2CCC(Cc3ccccc3)CC2)cc1Br	Kir21 inh -4.82
CCOc1ccc(NC(=O)CSc2nnc(-c3ccncc3)n2CC2CCCO2)cc1 (centres undefined)	MrgX1 antag -6.7
O=C1C2C3C=CC(C4CC34)C2C(=O)N1c1ccc2c(c1)OCO2 (centres undefined)	none
Cc1ccc(C(=O)COC(=O)c2cc(Cl)ccc2O)cc1[N+](=O)[O-]	none
CC(C)N(Cc1ccccc1)C(=S)NC1CCCCC1	Kir21 inh -5.4
COc1ccccc1NC(=O)C(C)NS(=O)(=O)c1ccc(F)cc1 (centres undefined)	none
O=C(Oc1ccc2ccccc2c1)C1CCC1	none
CN1CCN(CCCNC(=O)c2ccc(/C=C3/Sc4ccccc4N(Cc4cccc(Cl)c4)C3=O)cc2)CC1	RGS4 act -7.7 (no result: MrgX1 agonist, MrgX1 antag, MrgX1 PAM)
Cc1ccc2nc3c(c(Nc4ccc5c(c4)OCCO5)c2c1)CCC3	Kir21 inh -5.6
CC1=NOC(=O)/C1=C/c1ccc(N(C)C)cc1	MrgX1 agonist 45.7
Cc1ccc(S(=O)(=O)N(C)c2ccc(C(=O)Nc3ccc(C)cn3)cc2)cc1	none
CC(C)OC(=O)CSc1nnc(CNc2nc(-c3ccccc3)cs2)n1C	none
COc1ccc(C2c3ccc4ccccc4c3Oc3ncn(CCN(C)C)c(=N)c32)cc1 (centres undefined)	Kir21 inh -4.28
Cc1cc(C(=O)CSc2nncs2)c(C)n1Cc1ccco1	none
CC(=O)NN1C(=O)/C(=C/c2ccc(Br)o2)SC1=S	MrgX1 PAM 7.1
CCCC(=O)OCCNC(=O)c1cc2ccccc2oc1=O	MrgX1 antag -5.4
CN1CCN(CCCNC(=O)c2ccc(/C=C3\Sc4ccccc4N(Cc4ccc(F)cc4)C3=O)cc2)CC1	RGS4 act -7.5 (no result: MrgX1 agonist, MrgX1 antag, MrgX1 PAM)
COc1ccc(Cl)cc1NC(=O)COC(=O)CCc1cc(OC)c(OC)c(OC)c1	Kir21 inh -4.94
CC(=O)NC1=NC(=O)/C(=C/c2cc(C)n(-c3ccc(NC(C)=O)cc3)c2C)S1	MrgX1 antag -4.5
Cc1ccc(C(=O)NN2C(=O)/C(=C/c3cn(C)c4ccccc34)SC2=S)cc1	MrgX1 antag -4.8 (no result: RGS4 act, RGS4 block, Kir21 inh)
COCCNC(=O)C1CC2Cn3c(nc4ccccc43)C2N1C (centres undefined)	none
